Key:
[1] = Effective concentration required for antiviral activity against pinchinde virus; type: functional
[2] = Effective concentration required for antiviral activity against west Nile virus; type: functional
[3] = Concentration required for cytotoxic activity against african green monkey kidney MA-104 cell line was determined using neutral red method; type: functional; conditions: Cercopithecidae, MA104
[4] = tested on: Respiratory syncytial virus; test: Effective concentration required for antiviral activity against respiratory syncytial virus; type: functional, organism-based; conditions: human respiratory syncytial virus
[5] = Effective concentration required for antiviral activity against bovine viral diarrhoea virus; type: functional, Bovine viral diarrhea virus 1
[6] = tested on: Human immunodeficiency virus; test: Effective concentration required for antiviral activity against human immunodeficiency virus; type: functional, organism-based; conditions: Human immunodeficiency virus 1
[7] = tested on: Hepatitis B virus; test: Effective concentration required for 90% of antiviral activity against hepatitis B virus; type: functional
[8] = Effective concentration required for 90% of antiviral activity against bovine viral diarrhoea virus; type: functional, Bovine viral diarrhea virus 1; conditions: Bovine viral diarrhea virus isolates and strains
[9] = tested on: Human immunodeficiency virus; test: Effective concentration required for 90% of antiviral activity against human immunodeficiency virus; type: functional; conditions: Human immunodeficiency virus 1
[10] = tested on: Huh-7; test: Effective concentration required for 90% reduction in subgenomic hepatitis C virus replicon RNA levels in Huh-7 cells after 96 hr of compound exposure; type: functional; conditions: Homo sapiens, Huh-7, 96 h
Method in brief: (§1)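 HCV subgenomic replicon-bearing Huh-7 cells were seeded at 1000 cells/well in 96-well plates, with compound added immediately after seeding, and incubated for 96 h. Total cellular RNA was isolated. Replicon RNA and a ribosomal RNA internal control were amplified by single-step multiplex real-time RT-PCR. HCV RNA was normalized to rRNA by ΔΔCt and calibrated against the no-drug control. Recombinant interferon alpha-2a was the positive control.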

[11] = Effective concentration required for antiviral activity against punta toro A virus; type: functional
[12] = tested on: Yellow fever virus; test: Effective concentration required for antiviral activity against yellow fever virus; type: functional, organism-based
[13] = tested on: Human respirovirus 3; test: Effective concentration required for antiviral activity against Parainfluenza virus; type: functional, organism-based
[14] = tested on: CCRF-CEM; test: Concentration required for cytotoxic activity against human T-cell lymphoma CEM cell line was determined using MST dye; type: functional
Method in brief: (§2)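 Cytotoxicity was read with an MTS-dye cell proliferation assay and expressed as CC50 (µM).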

[15] = tested on: Vero; test: Concentration required for cytotoxic activity against african green monkey kidney Vero cell line was determined using MST dye; type: functional; conditions: Chlorocebus sabaeus; method in brief: as §2
[16] = tested on: SK-MEL-28; test: Concentration required for cytotoxic activity against human malignant melanoma SK-MEL-28 cell line was determined using MST dye; type: functional; method in brief: as §2
[17] = tested on: HepG2; test: Concentration required for cytotoxic activity against human hepatocellular carcinoma HepG2 cell line was determined using MST dye; type: functional; method in brief: as §2
[18] = tested on: Huh-7; test: Concentration required for cytotoxic activity against human hepatocellular carcinoma Huh-7 cell line was determined using MST dye; type: functional; method in brief: as §2
[19] = tested on: A549; test: Concentration required for cytotoxic activity against human lung carcinoma A-549 cell line using neutral red method; type: functional
[20] = tested on: LLC-MK2; test: Concentration required for cytotoxic activity against rhesus monkey kidney LLC-MK2 cell line was determined using neutral red method; type: functional, Cercopithecidae; conditions: Macaca mulatta
[21] = tested on: Measles morbillivirus; test: Effective concentration required for antiviral activity against measles virus; type: functional, organism-based
[22] = tested on: Huh-7; test: Effective concentration required for reduction in subgenomic hepatitis C virus replicon RNA levels in Huh-7 cells after 96 hr of compound exposure; type: functional, cell-based; conditions: Homo sapiens, Huh-7, 96 h; method in brief: as §1
[23] = tested on: Vero; test: Concentration required for cytotoxic activity against african green monkey kidney Vero cell line was determined using neutral red dye; type: functional; conditions: Chlorocebus sabaeus
[24] = tested on: MDCK; test: Concentration required for cytotoxic activity against madin darby canine kidney MDCK cell line was determined using neutral red method; type: functional; conditions: Canis lupus familiaris
[25] = tested on: CV-1; test: Concentration required for cytotoxic activity against african green monkey kidney CV-1 cell line was determined using neutral red method; type: functional, Cercopithecidae; conditions: Chlorocebus aethiops
[26] = Concentration required for cytotoxic activity against african green monkey kidney B-SC-1 cell line was determined using neutral red method; type: functional; conditions: Cercopithecidae, BSC-1
[27] = tested on: PBMC; test: Concentration required for cytotoxic activity against primary human peripheral blood mononuclear PBM cell line was determined using MST dye; type: functional; method in brief: as §2
[28] = tested on: KB; test: Concentration required for cytotoxic activity against human epidermoid carcinoma of the nasopharynx KB cell line was determined using neutral red method; type: functional
[29] = tested on: Influenza A virus; test: Effective concentration required for antiviral activity against Influenza A virus; type: functional, organism-based
[30] = tested on: Influenza B virus; test: Effective concentration required for antiviral activity against Influenza B virus; type: functional, organism-based
[31] = tested on: unidentified adenovirus; test: Effective concentration required for antiviral activity against adenovirus type 1; type: functional, organism-based, Human adenovirus 1
[32] = tested on: Hepatitis B virus; test: Effective concentration required for antiviral activity against hepatitis B virus; type: functional, organism-based
[33] = tested on: Human rhinovirus sp.; test: Effective concentration required for antiviral activity against rhinovirus; type: functional, organism-based, Enterovirus
[34] = tested on: Human alphaherpesvirus 1; test: Effective concentration required for antiviral activity against herpes simplex virus type 1
[35] = tested on: Human alphaherpesvirus 1; test: Effective concentration required for 90% of antiviral activity against herpes simplex virus type 1

O=c1ccc2nnn3c2n1C1O[C@H](C3)[C@@H](O)[C@H]1O
EC50 [1]: > 100 µM | EC50 [2]: > 100 µM | CC50 [3]: > 100 µM | EC50 [4]: > 100 µM | EC50 [5]: > 100 µM | EC50 [6]: > 100 µM | EC90 [7]: > 100 µM | EC90 [8]: > 100 µM | EC90 [9]: > 100 µM | EC90 [10]: 79.8 µM | EC50 [11]: > 100 µM | EC50 [12]: > 100 µM | EC50 [13]: > 100 µM | CC50 [14]: 13.8 µM | CC50 [15]: > 100 µM | CC50 [16]: > 100 µM | CC50 [17]: 74.4 µM | CC50 [18]: 49.6 µM | CC50 [19]: > 100 µM | CC50 [20]: > 100 µM | EC50 [21]: > 100 µM | EC50 [22]: 19.7 µM | CC50 [23]: > 100 µM | CC50 [24]: > 100 µM | CC50 [25]: > 100 µM | CC50 [26]: > 100 µM | CC50 [27]: > 100 µM | CC50 [28]: > 100 µM | EC50 [29]: > 100 µM | EC50 [30]: 28 µM | EC50 [31]: > 100 µM | EC50 [32]: > 100 µM | EC50 [33]: > 100 µM | EC50 [34]: > 100 µM | EC90 [35]: > 100 µM
